Tests used:
Format in all cases: functional
[1] = test system: EKVX; experiment: Growth inhibition of human EKVX cells incubated for 48 hrs by sulforhodamine B assay
In short: (§1)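 NCI-60 five-dose mode: five tenfold dilutions (0.01, 0.1, 1, 10, 100 µM) are applied for 48 h to cells in RPMI 1640 with 5% FBS at 37 °C. Endpoint is TCA fixation with sulforhodamine B read at 515 nm. % growth comes from the 0 h and control absorbances. GI50 is the concentration giving a 50% reduction in net cell growth.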

[2] = test system: COLO 205; experiment: Growth inhibition of human COLO205 cells incubated for 48 hrs by sulforhodamine B assay; settings: COLO 205, 48 h; in short: as §1
[3] = test system: KM12; experiment: Growth inhibition of human KM12 cells incubated for 48 hrs by sulforhodamine B assay; settings: KM12, 48 h
In short: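 NCI-60 five-dose SRB assay in RPMI 1640 with 5% FBS, 37 °C, 5% CO2. Compound given at five tenfold dilutions, 0.01–100 µM, for 48 h. Adherent cells fixed with TCA, suspension cells with 16% final TCA. Bound SRB read at 515 nm and growth calculated against time-zero and untreated controls. GI50 taken from dose–response curves as the concentration giving a 50% decrease in net cell growth.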

[4] = test system: SF-295; experiment: Growth inhibition of human SF295 cells incubated for 48 hrs by sulforhodamine B assay; settings: SF-295, 48 h
In short: (§2)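 NCI-60 five-dose SRB assay. Cells were exposed for 48 h to tenfold dilutions of 0.01, 0.1, 1, 10 and 100 µM, in RPMI 1640 with 5% FBS. Plates fixed with TCA at the time of drug addition served as the time-zero reference. GI50 is the concentration giving a 50% reduction in net growth. TGI is total growth inhibition. LC50 is a net 50% loss of the initial cells.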

[5] = test system: OVCAR-8; experiment: Growth inhibition of human OVCAR8 cells incubated for 48 hrs by sulforhodamine B assay; settings: OVCAR-8, 48 h; in short: as §2
[6] = test system: 786-0; experiment: Growth inhibition of human 786-0 cells incubated for 48 hrs by sulforhodamine B assay; settings: 786-0, 48 h; in short: as §1
[7] = test system: U-251; experiment: Growth inhibition of human U251 cells assessed as cell viability at 100 uM incubated for 48 hrs by sulforhodamine B assay; settings: U-251, 48 h, read-out: Activity
[8] = test system: COLO 205; experiment: Growth inhibition of human COLO205 cells assessed as cell viability at 100 uM incubated for 48 hrs by sulforhodamine B assay; settings: COLO 205, 48 h, read-out: Activity
[9] = test system: NCI-H460; experiment: Growth inhibition of human NCI-H460 cells assessed as cell viability at 1 uM incubated for 48 hrs by sulforhodamine B assay; settings: NCI-H460, 48 h, read-out: Activity
[10] = test system: A549; experiment: Growth inhibition of human A549/ATCC cells assessed as cell viability at 1 uM incubated for 48 hrs by sulforhodamine B assay; settings: A549, 48 h, read-out: Activity; in short: as §1
[11] = test system: TK-10; experiment: Growth inhibition of human TK10 cells assessed as cell viability at 0.1 uM incubated for 48 hrs by sulforhodamine B assay; settings: TK-10, 48 h, read-out: Activity
[12] = test system: ACHN; experiment: Growth inhibition of human ACHN cells assessed as cell viability at 0.1 uM incubated for 48 hrs by sulforhodamine B assay; settings: read-out: Activity; in short: as §1
[13] = test system: OVCAR-5; experiment: Growth inhibition of human OVCAR5 cells assessed as cell viability at 0.1 uM incubated for 48 hrs by sulforhodamine B assay; settings: OVCAR-5, 48 h, read-out: Activity
[14] = test system: M14; experiment: Growth inhibition of human M14 cells assessed as cell viability at 0.1 uM incubated for 48 hrs by sulforhodamine B assay; settings: M14, 48 h, read-out: Activity
[15] = test system: KM12; experiment: Growth inhibition of human KM12 cells assessed as cell viability at 0.1 uM incubated for 48 hrs by sulforhodamine B assay; settings: KM12, 48 h, read-out: Activity
[16] = test system: NCI-H522; experiment: Growth inhibition of human NCI-H522 cells assessed as cell viability at 0.1 uM incubated for 48 hrs by sulforhodamine B assay; settings: NCI-H522, 48 h, read-out: Activity
[17] = test system: NCI-H23; experiment: Growth inhibition of human NCI-H23 cells assessed as cell viability at 0.1 uM incubated for 48 hrs by sulforhodamine B assay; settings: NCI-H23, 48 h, read-out: Activity
[18] = test system: HOP-92; experiment: Growth inhibition of human HOP92 cells assessed as cell viability at 0.1 uM incubated for 48 hrs by sulforhodamine B assay; settings: HOP-92, 48 h, read-out: Activity
[19] = test system: SN12C; experiment: Growth inhibition of human SN12C cells assessed as cell viability at 0.001 uM incubated for 48 hrs by sulforhodamine B assay relative to control; settings: read-out: Activity
[20] = test system: RXF 393; experiment: Growth inhibition of human RXF393 cells assessed as cell viability at 0.001 uM incubated for 48 hrs by sulforhodamine B assay relative to control; settings: RXF 393, 48 h, read-out: Activity
[21] = test system: CAKI-1; experiment: Growth inhibition of human Caki1 cells assessed as cell viability at 0.001 uM incubated for 48 hrs by sulforhodamine B assay relative to control; settings: CAKI-1, 48 h, read-out: Activity
[22] = test system: M14; experiment: Growth inhibition of human M14 cells assessed as cell viability at 0.001 uM incubated for 48 hrs by sulforhodamine B assay relative to control; settings: M14, 48 h, read-out: Activity
[23] = test system: SNB-19; experiment: Growth inhibition of human SNB19 cells assessed as cell viability at 0.001 uM incubated for 48 hrs by sulforhodamine B assay relative to control; settings: SNB-19, 48 h, read-out: Activity
[24] = test system: HOP-62; experiment: Growth inhibition of human HOP62 cells assessed as cell viability at 0.001 uM incubated for 48 hrs by sulforhodamine B assay relative to control; settings: HOP-62, 48 h, read-out: Activity
[25] = test system: NCI/ADR-RES; experiment: Growth inhibition of human NCI/ADR-RES cells assessed as cell viability at 100 uM incubated for 48 hrs by sulforhodamine B assay; settings: read-out: Activity
[26] = read-out: LC50 (the source's name)
[27] = read-out: pLC50 (the source's name) (converted)

`CC1=C(C(=O)OCc2ccccc2)C(c2ccc3c(c2)OCO3)n2c(nc3ccccc32)N1` (racemic) gave a GI50 ([1]; read-out: GI50) of 0.69 µM, an LC50 ([1]; read-out: LC50) greater than 100 µM and a TGI ([1]; read-out: TGI) greater than 100 µM. For the same compound, the GI50 ([1]; read-out: pGI50 (converted)) was 0.692 µM, the LC50 ([1]; read-out: pLC50 (converted)) was greater than 100 µM and the TGI ([1]; read-out: pTGI) was greater than 100 µM. The GI50 ([2]; read-out: GI50) was 0.5 µM, the LC50 ([2]; read-out: LC50) was greater than 100 µM and the TGI ([2]; read-out: TGI) was greater than 100 µM. The GI50 ([2]; read-out: pGI50 (converted)) was 0.501 µM, the LC50 ([2]; read-out: pLC50 (converted)) was greater than 100 µM and the TGI ([2]; read-out: pTGI) was greater than 100 µM. It also gave a GI50 ([3]; read-out: GI50) of 0.34 µM, an LC50 ([3]; read-out: LC50) greater than 100 µM and a TGI ([3]; read-out: TGI) greater than 100 µM. The GI50 ([3]; read-out: pGI50 (converted)) was 0.339 µM, the LC50 ([3]; read-out: pLC50 (converted)) was greater than 100 µM and the TGI ([3]; read-out: pTGI) was greater than 100 µM. It also gave a GI50 ([4]; read-out: GI50) of 0.33 µM, an LC50 (concentration causing 50% net loss of initial cells) ([4]; read-out: LC50) greater than 100 µM and a TGI ([4]; read-out: TGI) greater than 100 µM. For the same compound, the GI50 ([4]; read-out: pGI50 (converted)) was 0.331 µM, the LC50 (concentration causing 50% net loss of initial cells) ([4]; read-out: pLC50 (converted)) was greater than 100 µM and the TGI ([4]; read-out: pTGI) was greater than 100 µM. The GI50 ([5]; read-out: GI50) was 0.63 µM, the CC50 [5, 26] was greater than 100 µM and the TGI ([5]; read-out: TGI) was greater than 100 µM. It also gave a GI50 ([5]; read-out: pGI50 (converted)) of 0.631 µM, a CC50 [5, 27] greater than 100 µM and a TGI ([5]; read-out: pTGI) greater than 100 µM. For the same compound, the GI50 ([6]; read-out: GI50) was 0.47 µM, the CC50 [6, 26] was greater than 100 µM and the TGI ([6]; read-out: TGI) was greater than 100 µM. The GI50 ([6]; read-out: pGI50 (converted)) was 0.468 µM, the CC50 [6, 27] was greater than 100 µM and the TGI ([6]; read-out: pTGI) was greater than 100 µM. The viability at 100 µM [7] was 3%, the viability at 100 µM [8] was 39% and the viability at 1 µM [9] was 10%. The viability at 1 µM [10] was 40%, the viability at 0.1 µM [11] was 91% and the viability at 0.1 µM [12] was 107%. For the same compound, the viability at 0.1 µM [13] was 100%, the viability at 0.1 µM [14] was 90% and the viability at 0.1 µM [15] was 86%. For the same compound, the viability at 0.1 µM [16] was 57%, the viability at 0.1 µM [17] was 92% and the viability at 0.1 µM [18] was 70%. The viability at 0.001 µM [19] was 89%, the viability at 0.001 µM [20] was 92% and the viability at 0.001 µM [21] was 83%. It also gave a viability at 0.001 µM [22] of 93%, a viability at 0.001 µM [23] of 94% and a viability at 0.001 µM [24] of 91%. The viability at 100 µM [25] was 14%.

Reference: ChEMBL document CHEMBL4406880, “Design, synthesis, and bioactivity of dihydropyrimidine derivatives as kinesin spindle protein inhibitors” (Bioorg Med Chem, 2019)
